Results reported in ChEMBL document CHEMBL1932989, “Dibasic biphenyl H3 receptor antagonists: Steric tolerance for a lipophilic side chain” (Eur J Med Chem, 2012).
Active and inactive are the calls of the source. The rule behind the calls is not given here.

Key:
Histamine H3 receptor [1] = biological target: Histamine H3 receptor (Rattus norvegicus, UniProt Q9QYN8); assay: Displacement of [3H]RAMHA from rat histamine H3 receptor in rat cerebral cortex membranes; format: cell membranes, Membrane
In short: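 Rat brain membranes (Kilpatrick method) incubated 45 min with 0.5 nM [3H]-(R)-α-methylhistamine and compound (0.03 nM–10 μM) in 50 mM Tris–HCl pH 7.4, 50 mM NaCl, 0.5 mM EDTA. Vacuum filtration, two ice-cold buffer rinses. Nonspecific binding with 10 μM thioperamide. pIC50 converted to pKi via Cheng–Prusoff; means ± SEM.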

[2] = biological target: Histamine H1 receptor (Cavia porcellus) (UniProt P31389); assay: Antagonist activity at histamine H1 receptor in guinea pig longitudinally mounted ileum assessed as […] up to 10 uM […]; format: functional, tissue-based
[3] = biological target: Neuronal acetylcholine receptor subunit alpha-7 (Homo sapiens) (UniProt P36544); assay: Displacement of [125I]alpha-bungarotoxin from human alpha7 nicotinic receptor at 1 uM by scintillation counting
In short: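 Membrane homogenates bearing human α7 nicotinic receptor (20 µg protein) incubated 120 min at 37 °C with 0.05 nM [125I]α-bungarotoxin in 50 mM K2HPO4/KH2PO4 pH 7.4, 10 mM MgCl2, 0.1% BSA. Nonspecific binding with 1 µM α-bungarotoxin. Filtration on PEI-soaked glass fibre, scintillation counting; % inhibition of specific binding, duplicate.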

Histamine H3 receptor [4] = biological target: T1, Histamine H3 receptor (Homo sapiens, UniProt Q9Y5N1); assay: Displacement of [3H]RAMHA from human histamine H3 receptor expressed in GPCR97 transfected human SK-N-MC cells; format: cell-based
In short: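 SK-N-MC cell membranes stably expressing human H3; 60 min at room temperature with 0.5 nM [3H]-(R)-α-methylhistamine, competitor 0.01 nM–10 μM. Filtration, two washes with ice-cold 50 mM Tris–HCl/5 mM EDTA. Nonspecific binding with 10 μM histamine. pIC50 from displacement curves converted to pKi by Cheng–Prusoff; means ± SEM.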

Histamine H4 receptor = Histamine H4 receptor (Homo sapiens, UniProt Q9H3N8); assay: Displacement of [3H]histamine from human histamine H4 receptor expressed in GPCR97 transfected human SK-N-MC cells; format: cell-based
In short: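 Membranes of SK-N-MC cells stably expressing human H4, 60 min at room temperature with 10 nM [3H]-histamine, competitor 0.01 nM–10 μM. Filtration with two ice-cold Tris–HCl/EDTA washes. 10 μM histamine defined nonspecific binding. pKi derived from pIC50 by Cheng–Prusoff.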

Histamine H3 receptor [5] = biological target: T1, Histamine H3 receptor; assay: Antagonist activity at human histamine H3 receptor expressed in human SK-N-MC cells assessed as inhibition of (R)-alpha-methylhistamine-induced effect after 6 hrs by beta-galactosidase reporter gene assay; format: functional, cell-based
In short: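 SK-N-MC cells expressing human H3 receptor and a β-galactosidase reporter; compounds (1 nM–10 µM) added 10 min before (R)-α-methylhistamine (0.1–100 nM), forskolin 5 µM added 5 min after compound. Incubated 6 h at 37 °C, cells lysed, chlorophenol red β-D-galactopyranoside colour read at 570 nm. Response as % agonist maximum; pKB by Furchgott equation, or pD2' by Van Rossum for non-surmountable antagonism; mean ± SEM.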

[6] = biological target: Histamine H2 receptor (Cavia porcellus) (UniProt P47747); assay: Antagonist activity at histamine H2 receptor in guinea pig spontaneously beating isolated atria assessed as changes in rate of spontaneous beating at 1 uM by cardiotachograph analysis
[7] = biological target: Histamine H2 receptor (Cavia porcellus) (UniProt P47747); conditions: Ileum

Histamine H2 receptor (Cavia porcellus), sequence (P47747 whole entry): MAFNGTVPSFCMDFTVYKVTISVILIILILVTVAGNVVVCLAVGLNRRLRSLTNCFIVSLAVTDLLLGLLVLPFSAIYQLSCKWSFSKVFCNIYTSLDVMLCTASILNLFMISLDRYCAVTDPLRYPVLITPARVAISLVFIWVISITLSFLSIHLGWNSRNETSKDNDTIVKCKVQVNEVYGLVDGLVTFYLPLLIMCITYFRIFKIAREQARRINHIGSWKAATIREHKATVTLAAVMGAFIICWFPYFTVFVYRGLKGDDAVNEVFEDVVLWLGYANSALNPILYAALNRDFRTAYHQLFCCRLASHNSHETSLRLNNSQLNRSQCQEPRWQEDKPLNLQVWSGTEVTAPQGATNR
Histamine H1 receptor (Cavia porcellus), sequence (P31389 whole entry): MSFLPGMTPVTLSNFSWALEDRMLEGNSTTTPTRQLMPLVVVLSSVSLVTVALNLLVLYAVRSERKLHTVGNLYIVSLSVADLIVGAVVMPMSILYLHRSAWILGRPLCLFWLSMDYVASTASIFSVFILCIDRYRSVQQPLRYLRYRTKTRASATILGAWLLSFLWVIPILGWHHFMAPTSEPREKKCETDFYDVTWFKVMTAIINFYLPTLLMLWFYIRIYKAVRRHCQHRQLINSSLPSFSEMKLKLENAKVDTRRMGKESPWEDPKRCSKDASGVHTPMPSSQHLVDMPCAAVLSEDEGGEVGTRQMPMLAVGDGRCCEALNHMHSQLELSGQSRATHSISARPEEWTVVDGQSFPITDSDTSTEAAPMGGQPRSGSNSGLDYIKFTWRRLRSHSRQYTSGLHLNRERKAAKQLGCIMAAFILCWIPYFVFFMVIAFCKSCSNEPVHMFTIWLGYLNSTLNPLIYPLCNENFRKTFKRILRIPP
Histamine H4 receptor, sequence (Q9H3N8 whole entry): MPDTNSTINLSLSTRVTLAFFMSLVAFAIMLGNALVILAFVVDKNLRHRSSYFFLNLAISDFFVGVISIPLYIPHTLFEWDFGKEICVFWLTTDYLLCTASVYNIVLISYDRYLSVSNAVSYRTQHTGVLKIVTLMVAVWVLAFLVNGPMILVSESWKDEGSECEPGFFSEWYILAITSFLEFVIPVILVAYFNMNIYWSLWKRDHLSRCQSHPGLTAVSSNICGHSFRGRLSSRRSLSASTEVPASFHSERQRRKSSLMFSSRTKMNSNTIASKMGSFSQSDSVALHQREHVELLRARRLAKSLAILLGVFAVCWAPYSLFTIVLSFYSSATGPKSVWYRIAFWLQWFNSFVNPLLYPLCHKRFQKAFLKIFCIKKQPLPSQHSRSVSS
Histamine H3 receptor (Rattus norvegicus, UniProt Q9QYN8), sequence (Q9QYN8 whole entry): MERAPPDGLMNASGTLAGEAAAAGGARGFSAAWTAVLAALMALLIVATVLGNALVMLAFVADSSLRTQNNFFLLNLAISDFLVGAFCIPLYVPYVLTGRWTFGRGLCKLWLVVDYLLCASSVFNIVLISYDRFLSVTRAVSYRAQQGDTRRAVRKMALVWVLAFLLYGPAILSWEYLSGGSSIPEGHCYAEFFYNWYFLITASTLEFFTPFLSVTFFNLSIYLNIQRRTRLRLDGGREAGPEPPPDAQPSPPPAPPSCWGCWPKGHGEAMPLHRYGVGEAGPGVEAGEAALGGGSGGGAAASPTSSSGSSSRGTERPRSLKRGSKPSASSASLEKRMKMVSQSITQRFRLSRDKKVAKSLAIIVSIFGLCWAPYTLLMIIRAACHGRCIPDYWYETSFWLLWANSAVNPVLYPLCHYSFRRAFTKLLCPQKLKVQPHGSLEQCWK
T1 sequence (Q9Y5N1 whole entry): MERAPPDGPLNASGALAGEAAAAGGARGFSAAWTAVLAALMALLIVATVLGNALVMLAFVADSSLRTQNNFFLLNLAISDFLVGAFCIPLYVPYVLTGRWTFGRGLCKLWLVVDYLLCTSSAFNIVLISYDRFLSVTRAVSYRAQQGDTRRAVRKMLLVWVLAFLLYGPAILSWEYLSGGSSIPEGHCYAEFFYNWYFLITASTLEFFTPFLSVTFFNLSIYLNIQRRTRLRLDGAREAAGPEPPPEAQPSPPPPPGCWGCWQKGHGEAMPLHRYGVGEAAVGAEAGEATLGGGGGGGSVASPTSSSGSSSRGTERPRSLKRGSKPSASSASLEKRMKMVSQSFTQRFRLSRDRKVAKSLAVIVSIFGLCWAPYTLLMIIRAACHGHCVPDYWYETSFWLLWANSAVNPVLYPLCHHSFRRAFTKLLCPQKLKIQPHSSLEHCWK
Neuronal acetylcholine receptor subunit alpha-7 (Homo sapiens), sequence (P36544 whole entry): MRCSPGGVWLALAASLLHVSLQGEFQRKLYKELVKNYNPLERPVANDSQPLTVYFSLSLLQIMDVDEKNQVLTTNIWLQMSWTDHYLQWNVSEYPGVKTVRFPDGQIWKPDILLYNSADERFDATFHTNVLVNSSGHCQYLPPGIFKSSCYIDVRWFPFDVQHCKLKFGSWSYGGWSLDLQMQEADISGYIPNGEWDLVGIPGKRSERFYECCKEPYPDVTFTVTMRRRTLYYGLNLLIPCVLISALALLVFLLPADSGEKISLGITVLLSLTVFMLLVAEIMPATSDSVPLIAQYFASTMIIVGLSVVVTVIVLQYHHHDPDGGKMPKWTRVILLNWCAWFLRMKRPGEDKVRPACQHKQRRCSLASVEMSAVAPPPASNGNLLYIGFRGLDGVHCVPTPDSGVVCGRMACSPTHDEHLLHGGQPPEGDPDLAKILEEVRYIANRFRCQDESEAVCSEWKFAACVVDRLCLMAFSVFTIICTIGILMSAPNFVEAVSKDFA

| Structure (SMILES) | Ki (Histamine H3 receptor [1]) [nM] | Activity [2] | inhibition [3] | Ki (Histamine H3 receptor [4]) [nM] | Ki (Histamine H4 receptor) [nM] | pKb (Histamine H3 receptor [5]) | Activity [6] | pKb [7] |
| --- | --- | --- | --- | --- | --- | --- | --- | --- |
| C[C@H]1CCCN1[C@H](CCCOc1ccccc1)c1ccc(-c2ccc(CN3CCCCC3)cc2)cc1 | 6.61 | inactive | inactive | 0.513 | ≥ 31600 | 8.48 | inactive |  |
| COc1ccc(OCCC[C@@H](c2ccc(-c3ccc(CN4CCCCC4)cc3)cc2)N2CCC[C@@H]2C)cc1 | 2.09 | inactive |  | 2.04 | ≥ 31600 | 8.71 | inactive |  |
| CCCCC(c1ccc(-c2ccc(CN3CCCCC3)cc2)cc1)N1CCCCC1 (racemic) | 4.27 | inactive |  | 1.29 | ≥ 31600 | 8.81 | inactive |  |
| C[C@@H]1CCCN1Cc1ccc(-c2ccc(CN3CCCCC3)cc2)cc1 | 3.55 | inactive |  | 1.48 | ≥ 31600 | 9.16 | inactive |  |
| C[C@H]1CCCN1[C@@H](CCCOc1ccccc1)c1ccc(-c2ccc(CN3CCCCC3)cc2)cc1 | 4.68 | inactive |  | 2.57 | ≥ 31600 | 9.15 | inactive |  |
| COCCC[C@H](c1ccc(-c2ccc(CN3CCCCC3)cc2)cc1)N1CCC[C@@H]1C | 1.48 | inactive |  | 2 | ≥ 31600 | 9.64 | inactive |  |
| CCCC[C@@H](c1ccc(-c2ccc(CN3CCCCC3)cc2)cc1)N1CCC[C@H]1C | 16.2 | inactive |  | 2.34 | ≥ 31600 | 8.58 | inactive |  |
| COCCC[C@@H](c1ccc(-c2ccc(CN3CCCCC3)cc2)cc1)N1CCC[C@@H]1C | 1.78 | inactive |  | 0.871 | ≥ 31600 | 10 | inactive |  |
| CCCC[C@@H](c1ccc(-c2ccc(CN3CCCCC3)cc2)cc1)N1CCCC[C@@H]1C | 26.3 | inactive |  | 2.45 | ≥ 31600 | 8.94 | inactive |  |
| CCCCC(c1ccc(-c2ccc(C)cc2)cc1)N1CCCCC1 (racemic) | 43700 |  |  | 13500 | ≥ 31600 |  | inactive |  |
| CCCC[C@H](c1ccc(-c2ccc(CN3CCCCC3)cc2)cc1)N1CCCC[C@@H]1C | 26.3 | inactive |  | 3.02 | ≥ 31600 | 8.91 | inactive |  |
| c1ccc(CC(c2ccc(-c3ccc(CN4CCCCC4)cc3)cc2)N2CCCCC2)cc1 (racemic) | 112 | inactive |  | 19.1 | ≥ 31600 | 8.3 | inactive |  |
| CN(C)C(Cc1ccccc1)c1ccc(-c2ccc(CN3CCCCC3)cc2)cc1 (racemic) | 30.2 | inactive |  | 16.6 | ≥ 31600 | 7.56 | inactive |  |
| CCCCCc1ccc(-c2ccc(CN3CCCCC3)cc2)cc1 | 60300 |  |  | 12900 | ≥ 31600 |  | inactive |  |
| CCCC[C@@H](c1ccc(-c2ccc(CN3CCCCC3)cc2)cc1)N1CCC[C@@H]1C | 1.41 | inactive |  | 1.26 | ≥ 31600 | 8.37 | inactive |  |
| C[C@@H]1CCCN1Cc1ccc(-c2ccc(C(Cc3ccccc3)N3CCCCC3)cc2)cc1 (mixture of isomers) | 29.5 | inactive |  | 5.62 | ≥ 31600 | 8.87 | inactive |  |
| C[C@H]1CCCN1Cc1ccc(-c2ccc(CN3CCCCC3)cc2)cc1 | 0.372 | inactive |  | 0.661 | ≥ 31600 | 9.46 | inactive |  |
| c1cc(-c2ccc(CN3CCCCC3)cc2)ccc1CN1CCCCC1 |  |  |  |  |  | 8.77 |  |  |
| COc1ccc(OCCC[C@H](c2ccc(-c3ccc(CN4CCCCC4)cc3)cc2)N2CCC[C@@H]2C)cc1 | 6.61 | inactive |  | 1.26 | ≥ 31600 | 8.71 | inactive |  |
| CCCC[C@H](c1ccc(-c2ccc(CN3CCCCC3)cc2)cc1)N1CCC[C@@H]1C | 8.71 | inactive |  | 1.55 | ≥ 31600 | 8.81 | inactive |  |
| CCCC[C@H](c1ccc(-c2ccc(CN3CCCCC3)cc2)cc1)N1CCC[C@H]1C | 12.6 | inactive |  | 2.45 | ≥ 31600 | 8.8 |  | 5.13 |
